Test results taken from ChEMBL document CHEMBL4196197, “Irilone from Red Clover ( Trifolium pratense) Potentiates Progesterone Signaling” (J Nat Prod, 2018).
Calls of active or inactive are those of the source. No cut-off for these calls is given here.

Key:
[1] = molecular target: T1, Progesterone receptor (Homo sapiens) (UniProt P06401); assay: Agonist activity at PR-b (unknown origin) expressed in Ishikawa cells assessed as increase in PRE activity at 1 to 50 uM after 24 hrs in absence of progesterone by luciferase reporter gene based luminescence assay; assay type: cell-based
T1 sequence (whole entry): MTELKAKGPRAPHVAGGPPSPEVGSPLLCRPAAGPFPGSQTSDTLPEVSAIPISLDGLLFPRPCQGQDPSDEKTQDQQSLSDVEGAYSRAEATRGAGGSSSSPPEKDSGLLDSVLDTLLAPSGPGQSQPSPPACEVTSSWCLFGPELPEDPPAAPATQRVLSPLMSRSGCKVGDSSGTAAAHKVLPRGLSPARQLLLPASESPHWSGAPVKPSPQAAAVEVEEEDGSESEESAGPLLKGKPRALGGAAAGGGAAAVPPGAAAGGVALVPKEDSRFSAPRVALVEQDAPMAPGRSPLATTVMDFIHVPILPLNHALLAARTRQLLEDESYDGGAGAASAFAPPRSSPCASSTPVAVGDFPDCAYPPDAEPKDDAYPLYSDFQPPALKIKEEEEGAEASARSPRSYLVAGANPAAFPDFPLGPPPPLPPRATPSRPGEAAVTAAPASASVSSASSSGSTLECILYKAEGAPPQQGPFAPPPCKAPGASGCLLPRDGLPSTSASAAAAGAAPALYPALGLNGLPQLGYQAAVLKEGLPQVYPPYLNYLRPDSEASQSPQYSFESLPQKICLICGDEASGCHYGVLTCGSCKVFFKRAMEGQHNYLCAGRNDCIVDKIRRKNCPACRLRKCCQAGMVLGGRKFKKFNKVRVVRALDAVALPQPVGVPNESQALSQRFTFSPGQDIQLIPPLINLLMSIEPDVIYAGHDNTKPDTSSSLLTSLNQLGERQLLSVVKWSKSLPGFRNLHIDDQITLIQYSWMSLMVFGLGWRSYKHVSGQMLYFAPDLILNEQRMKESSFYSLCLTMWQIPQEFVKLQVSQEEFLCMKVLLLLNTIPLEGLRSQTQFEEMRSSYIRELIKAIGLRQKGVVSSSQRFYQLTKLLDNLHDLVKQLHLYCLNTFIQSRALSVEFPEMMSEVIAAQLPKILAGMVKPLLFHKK
Summary of the method: (§1)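 Ishikawa cells stably expressing CMV-driven PR-B, kept in phenol red-free DMEM/F12 with 5% charcoal-stripped FBS plus G418/hygromycin. Seeded 40,000/well in steroid-free medium. Next day transfected with PRE/Luc plus CMV-β-galactosidase (LT1). Compounds were added without progesterone for 24 h, then lysed and frozen at −80 °C. Luciferase (mean of first six RLU reads) normalized to β-gal, then to DMSO control, n≥3.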

[2] = molecular target: T1, Progesterone receptor (Homo sapiens); assay: Agonist activity at PR-b (unknown origin) expressed in Ishikawa cells assessed as increase in progesterone-induced PRE activity at 50 uM after 24 hrs by luciferase reporter gene based luminescence assay relative to control; assay type: cell-based
Summary of the method: (§2)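 PRE/Luc transactivation in Ishikawa cells stably expressing PR-B under CMV, seeded 40,000/well in steroid-free phenol red-free medium with charcoal-stripped FBS. Next day co-transfected with PRE/Luc and CMV-β-galactosidase. Compounds were given together with 100 nM progesterone for 24 h. Luciferase, averaged over the first six RLU reads, normalized to β-gal and then to control; n≥3.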

[3] = molecular target: T1, Progesterone receptor (Homo sapiens); assay: Agonist activity at PR-b (unknown origin) expressed in Ishikawa cells assessed as increase in PRE activity at 50 uM after 24 hrs by luciferase reporter gene based luminescence assay (reference value: 25.7); assay type: cell-based; summary of the method: as §1
PEO1 [4] = assay: Antiproliferative activity against human PEO1 cells at 1 to 50 uM after 5 days by SRB assay; assay type: functional, cell-based
Summary of the method: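 PEO1 cells (RPMI, 10% FBS, glutamine, pyruvate) seeded at 1,000/well in steroid-free medium, one plate fixed at 2 h as day 0. Compounds at 1–50 μM, alone without progesterone, for 5 days. Fixed with 20% TCA at 4 °C, stained with 0.4% SRB in 1% acetic acid, dissolved in 10 mM Tris, A505. Day 5 normalized to day 0; n≥3.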

PEO1 [5] = assay: Antiproliferative activity against human PEO1 cells at 25 to 50 uM after 5 days by SRB assay; assay type: functional, cell-based
Summary of the method: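 SRB growth assay in PEO1 cells: 1,000 cells/well in steroid-free medium, day-0 plate TCA-fixed 2 h after seeding. Compound was given together with 100 nM progesterone for five days, then cells TCA-fixed, SRB-stained, dye solubilized in 10 mM Tris, absorbance at 505 nm. Day-5 values normalized to day 0; n≥3.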

[6] = molecular target: T1, Progesterone receptor (Homo sapiens); assay: Agonist activity at PR-b (unknown origin) expressed in Ishikawa cells assessed as increase in progesterone-induced PRE activity at 25 uM after 24 hrs by luciferase reporter gene based luminescence assay relative to control; assay type: cell-based; summary of the method: as §2
Progesterone receptor = molecular target: T2, Progesterone receptor (Homo sapiens, UniProt P06401); assay: Induction of PR-b degradation in human Ishikawa cells up to 50 uM after 24 hrs by Western blot analysis; assay type: cell-based
T2 sequence (P06401 whole entry): T1 sequence (whole entry)
Summary of the method: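 Ishikawa PR-B cells in steroid-free medium treated with 0, 25 or 50 μM for 24 h. RIPA lysates with protease/phosphatase inhibitors, 25 μg protein by SDS-PAGE onto nitrocellulose. Blocked in 5% milk, probed overnight with anti-PR (H-190, 1:500) and β-actin (1:1000), anti-rabbit secondary, chemiluminescent detection.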

PEO1 [7] = assay: Antiproliferative activity against human PEO1 cells at 0.001 to 10 uM after 5 days by SRB assay; assay type: functional, cell-based
Summary of the method: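 PEO1 cells kept in RPMI with 2 mM glutamine, 2 mM sodium pyruvate and 10% FBS; seeded at 1,000 cells/well in steroid-free medium. A day-0 plate was fixed with 20% TCA 2 h after seeding; the second plate was treated for 5 days, then fixed. SRB stain (0.4% in 1% acetic acid), dissolved in 10 mM Tris, A505; day 5 normalized to day 0; n≥3.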

[8] = molecular target: T1, Progesterone receptor (Homo sapiens); assay: Agonist activity at PR-b (unknown origin) expressed in Ishikawa cells assessed as increase in progesterone-induced PRE activity at 1 uM after 24 hrs by luciferase reporter gene based luminescence assay; assay type: cell-based; summary of the method: as §2
[9] = molecular target: T1, Progesterone receptor (Homo sapiens); assay: Antagonist activity at PR-b (unknown origin) expressed in Ishikawa cells assessed as inhibition of progesterone-induced PRE activity at 50 uM after 24 hrs by luciferase reporter gene based luminescence assay; assay type: cell-based; summary of the method: as §2
[10] = molecular target: T1, Progesterone receptor (Homo sapiens); assay: Agonist activity at PR-b (unknown origin) expressed in Ishikawa cells assessed as increase in PRE activity at 1 uM after 24 hrs in absence of progesterone by luciferase reporter gene based luminescence assay; assay type: cell-based; summary of the method: as §1
[11] = molecular target: T1, Progesterone receptor (Homo sapiens); assay: Antagonist activity at PR-b (unknown origin) expressed in Ishikawa cells assessed as inhibition of progesterone-induced PRE activity at >= 25 uM after 24 hrs by luciferase reporter gene based luminescence assay; assay type: cell-based; summary of the method: as §2
[12] = molecular target: T1, Progesterone receptor (Homo sapiens); assay: Antagonist activity at PR-b (unknown origin) expressed in Ishikawa cells assessed as inhibition of basal PRE activity at 50 uM after 24 hrs in absence of progesterone by luciferase reporter gene based luminescence assay; assay type: cell-based; summary of the method: as §1
[13] = molecular target: T1, Progesterone receptor (Homo sapiens); assay: Antagonist activity at PR-b (unknown origin) expressed in Ishikawa cells assessed as inhibition of basal PRE activity at 25 to 50 uM after 24 hrs in absence of progesterone by luciferase reporter gene based luminescence assay; assay type: cell-based; summary of the method: as §1

Compound | Activity (Progesterone receptor) | Activity [8] | inhibition [9] [%] | inhibition [11] | inhibition [12] | further results
O=c1c(-c2ccc(O)cc2)coc2cc3c(c(O)c12)OCO3 | Not Active |  |  |  |  | Activity [1]: inactive; Activity [2]: 151%; fold change (FC) [3]: 48.4; Activity (PEO1 [4]): inactive; Activity (PEO1 [5]): Active; Activity [6]: 138%
CC(=O)[C@H]1CC[C@H]2[C@@H]3CCC4=CC(=O)CC[C@]4(C)[C@H]3CC[C@]12C |  |  |  |  |  | Activity (PEO1 [7]): inactive
COc1ccc(-c2coc3cc(O)cc(O)c3c2=O)cc1 [BIOCHANIN] | Not Active | Active | > 90 | Active | Active | Activity [10]: 55%
COc1ccc(-c2coc3cc(O)ccc3c2=O)cc1 [FORMONONETIN] | Not Active | 57% | > 90 | Active | Active | 
COc1cc(O)c2c(=O)c(-c3ccc(O)cc3)coc2c1 [PRUNETIN] | Not Active |  | > 90 | Active |  | inhibition [13]: Active
